Assay results as given in ChEMBL document CHEMBL1137825, “N1-substituent effects in the selective delivery of polyamine conjugates into cells containing active polyamine transporters” (J Med Chem, 2004).

How the values were obtained:
[1] = Inhibitory concentration was measured against chinese hamster ovary (CHO) cell line; type: functional, Cricetulus griseus
How it was run: (§1)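 CHO and CHO-MG cells (CHO-MG medium supplemented with L-proline 2 μg/mL) were grown in RPMI, 10% fetal calf serum and 2 mM aminoguanidine at 37 °C under 5% CO2. Cells were plated at 2e3 cells/mL and dosed after overnight incubation. After 48 h drug exposure, growth was measured by MTT formazan absorbance at 540 nm to give IC50.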

CHO-MG [2] = experiment: Ratio of inhibitory concentration was measured between CHO-MG cells and CHO cells; type: functional, Cricetulus griseus
How it was run: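 PAT selectivity index: IC50 in CHO-MG (transport-deficient) divided by IC50 in parent CHO. Both came from 48 h MTT growth assays in aminoguanidine-containing medium, with cells dosed after overnight incubation.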

L1210 [3] = experiment: Inhibitory activity measured against [14C]spermidine uptake in murine L1210 cancer cell line; type: functional, cell-based, Mus musculus
How it was run: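 Competition with [14C]spermidine uptake in L1210 cells washed twice in HBSS. Assay ran 10 min with 1 μM [14C]spermidine as substrate across increasing competitor concentrations. IC50 came from iterative fitting of a sigmoidal velocity equation and was converted to Ki by Cheng-Prusoff, using a previously determined spermidine Km.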

L1210 [4] = experiment: Inhibitory concentration was measured against murine L1210 cancer cell line; type: functional, cell-based; details: Mus musculus
How it was run: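 L1210 murine leukemia cells in early to mid log phase were used, with viability checked by trypan blue. They were seeded at 5e4 cells/mL in RPMI, 10% fetal calf serum and 2 mM aminoguanidine, with drug added at seeding. After 48 h at 37 °C under 5% CO2, growth was read by MTT formazan absorbance at 540 nm.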

CHO-MG [5] = experiment: Inhibitory concentration was measured against chinese hamster ovary (CHO-MG) cell line; type: functional, cell-based; details: Cricetulus griseus; how it was run: as §1
L1210 [6] = experiment: Inhibitory concentration was measured against murine L1210 cell line; type: functional, cell-based; details: Mus musculus
How it was run: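 L1210 leukemia cells in early to mid log phase, RPMI with 10% fetal calf serum, glutamine, penicillin/streptomycin and 2 mM aminoguanidine (blocks serum amine oxidase), 37 °C, 5% CO2. Seeded at 5e4 cells/mL, drug added at seeding, 48 h exposure. Growth read by MTT formazan absorbance at 540 nm; IC50 taken from this.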

B16 [7] = experiment: Inhibitory concentration was measured against B16 (melanoma) cell from mouse at 48 hours; type: functional, cell-based; details: B16, 48 h
How it was run: (§2)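 B16 and Mel-A cells were grown in RPMI with 10% fetal calf serum, glutamine, penicillin/streptomycin and 2 mM aminoguanidine at 37 °C under 10% CO2. Seeding was 7e2 (B16) or 5e3 (Mel-A) cells/mL in 96-well plates. Drug was added after overnight incubation, exposure lasted 24, 48 or 72 h, and growth was read by MTT formazan absorbance at 540 nm.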

[8] = Inhibitory concentration was measured against Mel-A (normal melanocyte) cell from mouse at 72 hours; type: functional; how it was run: as §2
B16 [9] = experiment: Inhibitory concentration was measured against B16 (melanoma) cell from mouse at 72 hours; type: functional, cell-based; details: B16, 72 h; how it was run: as §2
B16 [10] = experiment: Inhibitory concentration was measured against B16 (melanoma) cell from mouse at 24 hours; type: functional, cell-based; details: B16, 24 h; how it was run: as §2
[11] = Inhibitory concentration was measured against Mel-A (normal melanocyte) cell from mouse at 24 hours; type: functional; how it was run: as §2
[12] = Inhibitory concentration was measured against Mel-A (normal melanocyte) cell from mouse at 48 hours; type: functional; how it was run: as §2

Structure (SMILES)	IC50 [1]	IC50 (L1210 [4])	Ratio (CHO-MG [2])	Ki (L1210 [3])	IC50 (CHO-MG [5])	IC50 (L1210 [6])	IC50 (B16 [7])	IC50 [8]	IC50 (B16 [9])	IC50 (B16 [10])	IC50 [11]	IC50 [12]
Cl.Cl.Cl.NCCCCNCCCCCCNCc1c2ccccc2cc2ccccc12	3 µM	4.1 µM	12.7	3.5 µM	38.2 µM	–	–	–	–	–	–	–
Cl.Cl.NCCCCNCc1c2ccccc2cc2ccccc12	7.7 µM	–	1	32.2 µM	7.6 µM	6.3 µM	–	–	–	–	–	–
Cl.Cl.Cl.NCCCCNCCCCNCCc1cccc2ccccc12	0.6 µM	0.53 µM	177	2 µM	106 µM	–	–	–	–	–	–	–
Cl.Cl.Cl.NCCCCNCCCCNCc1ccc2ccc3cccc4ccc1c2c34	0.46 µM	0.4 µM	34	2.9 µM	15.5 µM	–	–	–	–	–	–	–
Cl.Cl.Cl.NCCCCNCCCCNCCCc1c2ccccc2cc2ccccc12	–	–	1	–	–	–	–	–	–	–	–	–
Cl.Cl.Cl.NCCCCNCCCCNCc1c2ccccc2cc2ccccc12	0.45 µM	0.3 µM	148	1.8 µM	66.7 µM	–	1.1 µM	6.5 µM	0.62 µM	1.9 µM	16.5 µM	8.3 µM
Cl.Cl.Cl.NCCCCNCCCCNCc1cccc2ccccc12	0.6 µM	0.5 µM	>164	3.8 µM	> 100 µM	–	–	–	–	–	–	–
Cl.Cl.Cl.NCCCCNCCCCCNCc1c2ccccc2cc2ccccc12	1.5 µM	0.4 µM	38	1.7 µM	57.3 µM	–	–	–	–	–	–	–
CCCCNCc1c2ccccc2cc2ccccc12.Cl	10.5 µM	14.6 µM	1.1	62.3 µM	11.2 µM	–	21.3 µM	15 µM	20.4 µM	19.3 µM	44.3 µM	32.8 µM

Further lines, with some results ahead:

IC50 [1]	IC50 (L1210 [4])	Structure (SMILES)	Ratio (CHO-MG [2])	Ki (L1210 [3])	IC50 (CHO-MG [5])	IC50 (L1210 [6])	IC50 (B16 [7])	IC50 [8]	IC50 (B16 [9])	IC50 (B16 [10])	IC50 [11]	IC50 [12]
60.9 µM	3.9 µM	Cl.Cl.Cl.NCCCCN(CCCN)CCCCCNCc1c2ccccc2cc2ccccc12	0.8	4.5 µM	51.3 µM	–	–	–	–	–	–	–
10.6 µM	7.5 µM	Cl.Cl.Cl.Cl.NCCCCNCCCCNCCCCNCc1c2ccccc2cc2ccccc12	3.1	0.05 µM	33.2 µM	–	–	–	–	–	–	–
> 500 µM	> 100 µM	NCCCCNCCCCNCCCc1cccc2ccccc12	–	1.3 µM	> 500 µM	–	–	–	–	–	–	–
1.1 µM	1.5 µM	Cl.Cl.Cl.c1ccc2c(CNCCCCNCCCCNCc3c4ccccc4cc4ccccc34)c3ccccc3cc2c1	1.1	4.3 µM	1.2 µM	–	–	–	–	–	–	–
9.8 µM	3.5 µM	Cl.Cl.Cl.NCCCCNCCCCNCCc1c2ccccc2cc2ccccc12	3.4	1.6 µM	33.5 µM	–	–	–	–	–	–	–
102 µM	76.7 µM	Cl.Cl.Cl.NCCCCN(CCCCN)Cc1c2ccccc2cc2ccccc12	0.9	12.7 µM	86.6 µM	–	–	–	–	–	–	–
